In brackets after ≈: the same amount, converted by molar mass.
Columns and labels:
[1] = target: T1, Coagulation factor XIII A chain (Homo sapiens, UniProt P00488); test: In vitro inhibitory concentration of compound against factor XIIIa
T1 sequence (P00488 whole entry): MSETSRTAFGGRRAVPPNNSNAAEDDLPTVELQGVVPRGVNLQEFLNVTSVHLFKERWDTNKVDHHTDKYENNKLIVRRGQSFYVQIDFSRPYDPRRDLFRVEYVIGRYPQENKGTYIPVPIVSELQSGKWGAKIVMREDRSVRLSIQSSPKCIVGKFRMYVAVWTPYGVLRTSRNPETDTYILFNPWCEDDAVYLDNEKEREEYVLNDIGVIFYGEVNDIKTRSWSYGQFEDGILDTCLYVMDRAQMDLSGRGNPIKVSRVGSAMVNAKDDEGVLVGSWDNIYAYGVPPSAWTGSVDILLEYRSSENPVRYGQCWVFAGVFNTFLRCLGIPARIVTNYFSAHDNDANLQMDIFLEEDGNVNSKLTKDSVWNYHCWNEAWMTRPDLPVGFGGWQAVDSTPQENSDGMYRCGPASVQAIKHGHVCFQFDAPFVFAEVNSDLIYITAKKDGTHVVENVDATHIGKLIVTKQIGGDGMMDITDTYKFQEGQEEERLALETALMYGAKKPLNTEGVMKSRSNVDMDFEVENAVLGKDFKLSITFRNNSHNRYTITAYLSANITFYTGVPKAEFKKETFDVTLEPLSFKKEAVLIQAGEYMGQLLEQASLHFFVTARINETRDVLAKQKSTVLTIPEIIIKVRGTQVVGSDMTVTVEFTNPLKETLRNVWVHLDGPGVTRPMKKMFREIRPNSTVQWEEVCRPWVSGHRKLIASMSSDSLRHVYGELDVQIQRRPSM

[2] = Solubility at pH 7.4 was determined; assay type: physicochemical; conditions: buffer
In short: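 Aqueous solubility of the inhibitors measured at pH 7.4, reported in mg/mL.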

Cell line = test: Concentration causing reduction in fibrin gamma-chain cross-linking in platelet-depleted human plasma; assay type: functional

| Structure (SMILES) | IC50 [1] [µM] | further results |
| --- | --- | --- |
| O=[N+]([O-])c1ccc(S(=O)(=O)NCCCCCCNc2n[s+]c3[n-]ccn23)cc1 | 0.91 |  |
| O=C(O)CN(CCCCCCNS(=O)(=O)c1ccccc1[N+](=O)[O-])c1nsc2nccn12 |  | solubility [2]: 380 µg/mL (≈ 787 µM) |
| O=[N+]([O-])c1ccccc1S(=O)(=O)NCCCCCCNc1nsc2nccn12 |  | Concentration (Cell line): 160 µM |
| O=[N+]([O-])c1ccccc1S(=O)(=O)NCCCCCCNc1ncccc1[N+](=O)[O-] | 170 |  |
